{"source": "ChEMBL document CHEMBL3797028", "about": "“Novel S1P1 receptor agonists - Part 4: Alkylaminomethyl substituted aryl head groups” (Eur J Med Chem, 2016)", "key": {"[1]": {"experiment": "Plasma concentration in Wistar rat at 3 mg/kg administered as single dose through oral gavage after 6 hrs by LC-MS/MS analysis", "format": "ADME, organism-based", "in_short": "(§1)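 Single oral gavage dose to male Wistar rats in DMSO/7.5% succinylated gelatine (final 5% DMSO). Blood was drawn into EDTA at the lymphocyte-count timepoints. Plasma was prepared at 3000 g for 10 min at 4 °C and analysed by LC-MS/MS after protein precipitation.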"}, "[2]": {"experiment": "Plasma concentration in Wistar rat at 1 mg/kg administered as single dose through oral gavage after 24 hrs by LC-MS/MS analysis", "format": "ADME, organism-based", "in_short": "as §1"}, "[3]": {"experiment": "Plasma concentration in Wistar rat at 3 mg/kg administered as single dose through oral gavage after 24 hrs by LC-MS/MS analysis", "format": "ADME, organism-based", "in_short": "as §1"}, "Rattus norvegicus [4]": {"system": "Rattus norvegicus", "experiment": "Reduction in circulating lymphocyte count in po dosed Wistar rat administered through gavage after 3 to 96 hrs", "format": "functional, organism-based", "in_short": "(§2)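 Male Wistar rats (RccHan:WIST; n = 6) were given a single oral gavage dose of compound in DMSO plus 7.5% succinylated gelatine (final 5% DMSO). Blood lymphocytes were counted just before dosing and at later timepoints. Percent change was calculated per animal relative to the pre-dose value and compared with a vehicle-treated group, reported as the mean. A ±15% change was treated as baseline, and a reduction of about 60% or more as maximal.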"}, "[5]": {"experiment": "Total brain concentration in Wistar rat at 10 mg/kg administered as single dose through oral gavage after 2 hrs by LC-MS/MS analysis", "format": "ADME, organism-based", "conditions": "read-out: Drug uptake", "in_short": "(§3)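 Male Wistar rats (n = 2 per timepoint) were dosed orally at 10 mg/kg. At 2, 6 and 24 h they were anaesthetised with 5% isoflurane and sacrificed, and blood was taken for plasma. The brain was perfused via the carotid with 10 mL 0.9% NaCl, removed, and homogenised in an equal volume of ice-cold 0.1 M Na-phosphate pH 7.4. Samples were assayed by LC-MS/MS against blank-brain calibration. Brain/plasma ratio was calculated from these values, reported as the mean of 2.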"}, "[6]": {"experiment": "Total brain concentration in Wistar rat at 10 mg/kg administered as single dose through oral gavage after 6 hrs by LC-MS/MS analysis", "format": "ADME, organism-based", "conditions": "read-out: Drug uptake", "in_short": "as §3"}, "[7]": {"experiment": "Total brain concentration in Wistar rat at 10 mg/kg administered as single dose through oral gavage after 24 hrs by LC-MS/MS analysis", "format": "ADME, organism-based", "conditions": "read-out: Drug uptake", "in_short": "as §3"}, "[8]": {"experiment": "Total plasma concentration in Wistar rat at 10 mg/kg administered as single dose through oral gavage after 2 hrs by LC-MS/MS analysis", "format": "ADME, organism-based", "in_short": "as §3"}, "[9]": {"experiment": "Ratio of total drug level in brain to plasma in Wistar rat at 10 mg/kg administered as single dose through oral gavage after 6 hrs", "format": "ADME, organism-based", "conditions": "read-out: BPR", "in_short": "as §3"}, "[10]": {"target": "Sphingosine 1-phosphate receptor 1 (Homo sapiens, UniProt P21453)", "sequence (P21453 whole entry)": "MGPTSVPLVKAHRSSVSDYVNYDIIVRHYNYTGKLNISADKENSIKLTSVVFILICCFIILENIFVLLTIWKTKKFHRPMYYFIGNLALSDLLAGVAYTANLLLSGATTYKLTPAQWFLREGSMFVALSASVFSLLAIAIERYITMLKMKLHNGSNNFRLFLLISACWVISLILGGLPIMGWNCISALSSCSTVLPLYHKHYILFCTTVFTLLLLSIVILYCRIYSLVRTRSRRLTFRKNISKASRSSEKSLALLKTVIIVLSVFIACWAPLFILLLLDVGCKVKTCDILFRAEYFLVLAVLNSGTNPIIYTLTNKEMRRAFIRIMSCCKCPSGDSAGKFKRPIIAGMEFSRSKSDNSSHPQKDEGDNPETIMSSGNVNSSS", "experiment": "Agonist activity at human recombinant S1PR1 expressed in CHO cell membranes assessed as [35S]GTPgammaS binding preincubated for 30 mins followed by [35S]GTPgammaS addition measured after 1 hr by topcount analysis"}, "Rattus norvegicus [11]": {"system": "Rattus norvegicus", "experiment": "Change in circulating lymphocyte count in Wistar rat at 10 mg/kg administered as single dose through oral gavage after 24 hrs relative to control", "format": "functional", "in_short": "as §2"}, "[12]": {"experiment": "Selectivity ratio of EC50 for human recombinant S1PR3 expressed in CHO cell membranes to EC50 for human recombinant S1PR1 expressed in CHO cell membranes", "format": "cell-based", "in_short": "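Compound and membranes are pre-incubated 30 min at rt, then incubated 1 h at rt, filtered and counted. EC50 is the concentration giving 50% of S1P-defined specific binding, as the geometric mean of ≥3 independent duplicate runs. Ratio = EC50 S1PR3/EC50 S1PR1.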"}, "[13]": {"experiment": "Apparent intrinsic clearance in Wistar rat liver microsomes at 1 uM after 2.5 to 15 mins by LC-MS/MS analysis in presence of NADPH", "format": "ADME", "conditions": "read-out: CLH(app)", "in_short": "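Compound at 1 uM starting concentration was depleted by 0.5 mg/mL rat liver microsomes in 100 mM sodium phosphate pH 7.4 at 37 °C, with shaking under air. Reactions were started with an NADPH-regenerating system. Samples were taken at 0, 2.5, 5, 10 and 15 min, quenched in ice-cold methanol and analysed by LC-MS/MS. CLint,app came from first-order decay fitting.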"}, "[14]": {"experiment": "Distribution coefficient, log D between 1-octonol and phosphate buffer at pH 7", "format": "physicochemical", "conditions": "1-octanol/phosphate buffer", "in_short": "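Partition was between 1-octanol and phosphate buffer at pH 7.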"}, "[15]": {"experiment": "Fraction unbound in Wistar rat liver microsomes incubated for 6 hrs by LC-MS/MS based equilibrium dialysis method", "format": "ADME", "in_short": "(§4)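 Rapid equilibrium dialysis was run on a shaker for 6 h at 37 °C. The donor side held rat plasma (pH 7.2–7.6) or 1 mg/mL rat liver microsomes in phosphate buffer pH 7.4. The receiver side held phosphate buffer pH 7.4. Both sides were measured by LC-MS/MS to give free fraction and recovery.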"}, "[16]": {"experiment": "Fraction unbound in Wistar rat plasma incubated for 6 hrs by LC-MS/MS based equilibrium dialysis method", "format": "ADME, cell-free", "in_short": "as §4"}, "Liver microsome": {"system": "Liver microsome", "experiment": "Unbound fraction corrected apparent intrinsic clearance in Wistar rat liver microsomes at 1 uM after 2.5 to 15 mins by LC-MS/MS analysis in presence of NADPH", "format": "ADME", "in_short": "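Apparent CLint was measured by microsomal substrate depletion: 1 uM start, 0.5 mg/mL rat liver microsomes, pH 7.4, 37 °C, NADPH-regenerating system, sampling 0–15 min, LC-MS/MS. It was then divided by the unbound microsomal fraction, which was determined by rapid equilibrium dialysis of 1 mg/mL microsomes for 6 h at 37 °C.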"}, "[17]": {"experiment": "Plasma concentration in Wistar rat at 10 mg/kg administered as single dose through oral gavage after 3 hrs by LC-MS/MS analysis", "format": "ADME, organism-based", "in_short": "as §1"}, "[18]": {"target": "Sphingosine 1-phosphate receptor 5 (Homo sapiens, UniProt Q9H228)", "sequence (Q9H228 whole entry)": "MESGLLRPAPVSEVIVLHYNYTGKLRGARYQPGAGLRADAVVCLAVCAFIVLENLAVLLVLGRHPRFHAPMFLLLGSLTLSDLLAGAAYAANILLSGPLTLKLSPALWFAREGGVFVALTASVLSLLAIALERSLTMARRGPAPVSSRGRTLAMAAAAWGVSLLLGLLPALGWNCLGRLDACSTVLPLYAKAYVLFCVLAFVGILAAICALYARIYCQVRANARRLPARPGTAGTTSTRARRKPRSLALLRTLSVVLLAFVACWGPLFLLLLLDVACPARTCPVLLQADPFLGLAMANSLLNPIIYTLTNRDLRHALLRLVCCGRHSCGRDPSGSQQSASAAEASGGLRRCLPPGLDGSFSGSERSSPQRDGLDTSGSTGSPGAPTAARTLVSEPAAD", "experiment": "Agonist activity at S1PR5 (unknown origin)"}, "Rattus norvegicus [19]": {"system": "Rattus norvegicus", "experiment": "Change in circulating lymphocyte count in Wistar rat at 1 mg/kg administered as single dose through oral gavage after 3 hrs relative to control", "format": "functional", "in_short": "as §2"}, "Rattus norvegicus [20]": {"system": "Rattus norvegicus", "experiment": "Change in circulating lymphocyte count in Wistar rat at 3 mg/kg administered as single dose through oral gavage after 3 hrs relative to control", "format": "functional", "in_short": "as §2"}, "Rattus norvegicus [21]": {"system": "Rattus norvegicus", "experiment": "Change in circulating lymphocyte count in Wistar rat at 1 mg/kg administered as single dose through oral gavage after 6 hrs relative to control", "format": "functional", "in_short": "as §2"}, "Rattus norvegicus [22]": {"system": "Rattus norvegicus", "experiment": "Change in circulating lymphocyte count in Wistar rat at 1 mg/kg administered as single dose through oral gavage after 24 hrs relative to control", "format": "functional", "in_short": "as §2"}, "Rattus norvegicus [23]": {"system": "Rattus norvegicus", "experiment": "Change in circulating lymphocyte count in Wistar rat at 3 mg/kg administered as single dose through oral gavage after 24 hrs relative to control", "format": "functional", "in_short": "as §2"}, "[24]": {"experiment": "Plasma concentration in Wistar rat at 1 mg/kg administered as single dose through oral gavage after 3 hrs by LC-MS/MS analysis", "format": "ADME, organism-based", "in_short": "as §1"}, "[25]": {"experiment": "Plasma concentration in Wistar rat at 3 mg/kg administered as single dose through oral gavage after 3 hrs by LC-MS/MS analysis", "format": "ADME, organism-based", "in_short": "as §1"}, "[26]": {"experiment": "Plasma concentration in Wistar rat at 1 mg/kg administered as single dose through oral gavage after 6 hrs by LC-MS/MS analysis", "format": "ADME, organism-based", "in_short": "as §1"}}, "data": [{"compound": "CCc1cc(-c2noc(-c3cc(C)c(CN(C)CC(C)C)s3)n2)cc(C)c1OC[C@@H](O)CNC(=O)CO", "values": [{"measurement": "concentration at 6 h", "setting": "[1]", "value": 170, "unit": "ng/mL"}, {"measurement": "concentration at 24 h", "setting": "[2]", "value": 5.2, "unit": "ng/mL"}, {"measurement": "concentration at 24 h", "setting": "[3]", "value": 25, "unit": "ng/mL"}, {"measurement": "Activity", "setting": "Rattus norvegicus [4]", "value": "Dose-dependent effect"}, {"measurement": "concentration at 2 h", "setting": "[5]", "value": 522, "unit": "ng/g"}, {"measurement": "concentration at 6 h", "setting": "[6]", "value": 1030, "unit": "ng/g"}, {"measurement": "concentration at 24 h", "setting": "[7]", "value": 776, "unit": "ng/g"}, {"measurement": "concentration at 2 h", "setting": "[8]", "value": 783, "unit": "ng/mL"}, {"measurement": "Kp at 6 h", "setting": "[9]", "value": 1.69}, {"measurement": "EC50", "setting": "[10]", "value": 0.5, "unit": "nM"}, {"measurement": "Activity", "setting": "Rattus norvegicus [11]", "value": -70, "unit": "%"}, {"measurement": "Ratio EC50", "setting": "[12]", "value": 290}, {"measurement": "microsomal CLint at 1 µM", "setting": "[13]", "value": 28, "unit": "µL/min/mg"}, {"measurement": "logD", "setting": "[14]", "value": "> 4.1"}, {"measurement": "fraction unbound at 6 h", "setting": "[15]", "value": 0.002}, {"measurement": "fraction unbound at 6 h", "setting": "[16]", "value": "< 0.001"}, {"measurement": "CL free", "setting": "Liver microsome", "value": 14000, "unit": "µL/min/mg"}, {"measurement": "concentration at 3 h", "setting": "[17]", "value": 722, "unit": "ng/mL"}, {"measurement": "EC50", "setting": "[18]", "value": 753, "unit": "nM"}, {"measurement": "Activity", "setting": "Rattus norvegicus [19]", "value": -33, "unit": "%"}, {"measurement": "Activity", "setting": "Rattus norvegicus [20]", "value": -59, "unit": "%"}, {"measurement": "Activity", "setting": "Rattus norvegicus [21]", "value": -46, "unit": "%"}, {"measurement": "Activity", "setting": "Rattus norvegicus [22]", "value": 4, "unit": "%"}, {"measurement": "Activity", "setting": "Rattus norvegicus [23]", "value": -25, "unit": "%"}, {"measurement": "concentration at 3 h", "setting": "[24]", "value": 67, "unit": "ng/mL"}, {"measurement": "concentration at 3 h", "setting": "[25]", "value": 210, "unit": "ng/mL"}, {"measurement": "concentration at 6 h", "setting": "[26]", "value": 49, "unit": "ng/mL"}]}]}
